Data published in ChEMBL document CHEMBL2375313, “Synthesis, in vitro antitumor evaluation and DNA-binding study of novel tetrahydroquinolines and some derived tricyclic and tetracyclic ring systems” (Eur J Med Chem, 2013).

Key:
Assay type in all cases: functional
NCI-H23 = experiment: Cytotoxicity against human NCI-H23 cells assessed as growth inhibition at 10 uM after 48 hrs by sulphorhodamine B assay; conditions: NCI-H23, 48 h, read-out: GI
Method in brief: (§1)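 NCI-60 one-dose screen per the NCI Drug Evaluation Branch protocol. Cells given a single 10 µM concentration with 48 h continuous exposure. Growth estimated by sulphorhodamine B protein assay. Result expressed as percentage growth inhibition relative to untreated growth.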

[1] = Cytotoxicity against human EKVX cells assessed as growth inhibition at 10 uM after 48 hrs by sulphorhodamine B assay; conditions: read-out: GI; method in brief: as §1
A549 = experiment: Cytotoxicity against human A549 cells assessed as growth inhibition at 10 uM after 48 hrs by sulphorhodamine B assay; conditions: A549, 48 h, read-out: GI; method in brief: as §1
NCI/ADR-RES = experiment: Cytotoxicity against human NCI/ADR-RES cells assessed as growth inhibition at 10 uM after 48 hrs by sulphorhodamine B assay; conditions: read-out: GI; method in brief: as §1
SNB-75 = experiment: Cytotoxicity against human SNB75 cells assessed as growth inhibition at 10 uM after 48 hrs by sulphorhodamine B assay; conditions: SNB-75, 48 h, read-out: GI; method in brief: as §1
U-251 = experiment: Cytotoxicity against human U251 cells assessed as growth inhibition at 10 uM after 48 hrs by sulphorhodamine B assay; conditions: U-251, 48 h, read-out: GI; method in brief: as §1
SNB-19 = experiment: Cytotoxicity against human SNB19 cells assessed as growth inhibition at 10 uM after 48 hrs by sulphorhodamine B assay; conditions: SNB-19, 48 h, read-out: GI; method in brief: as §1
SF-295 = experiment: Cytotoxicity against human SF295 cells assessed as growth inhibition at 10 uM after 48 hrs by sulphorhodamine B assay; conditions: SF-295, 48 h, read-out: GI; method in brief: as §1
DU-145 = experiment: Cytotoxicity against human DU145 cells assessed as growth inhibition at 10 uM after 48 hrs by sulphorhodamine B assay; conditions: DU-145, 48 h, read-out: GI; method in brief: as §1
SF-268 = experiment: Cytotoxicity against human SF268 cells assessed as growth inhibition at 10 uM after 48 hrs by sulphorhodamine B assay; conditions: SF-268, 48 h, read-out: GI; method in brief: as §1
PC-3 = experiment: Cytotoxicity against human PC3 cells assessed as growth inhibition at 10 uM after 48 hrs by sulphorhodamine B assay; conditions: PC-3, 48 h, read-out: GI; method in brief: as §1
UACC-62 = experiment: Cytotoxicity against human UACC62 cells assessed as growth inhibition at 10 uM after 48 hrs by sulphorhodamine B assay; conditions: UACC-62, 48 h, read-out: GI; method in brief: as §1
SK-MEL-2 = experiment: Cytotoxicity against human SK-MEL-2 cells assessed as growth inhibition at 10 uM after 48 hrs by sulphorhodamine B assay; conditions: SK-MEL-2, 48 h, read-out: GI; method in brief: as §1
SK-MEL-5 = experiment: Cytotoxicity against human SK-MEL-5 cells assessed as growth inhibition at 10 uM after 48 hrs by sulphorhodamine B assay; conditions: SK-MEL-5, 48 h, read-out: GI; method in brief: as §1
M14 = experiment: Cytotoxicity against human M14 cells assessed as growth inhibition at 10 uM after 48 hrs by sulphorhodamine B assay; conditions: M14, 48 h, read-out: GI; method in brief: as §1
LOX IMVI = experiment: Cytotoxicity against human LOXIMVI cells assessed as growth inhibition at 10 uM after 48 hrs by sulphorhodamine B assay; conditions: read-out: GI; method in brief: as §1
UO-31 = experiment: Cytotoxicity against human UO31 cells assessed as growth inhibition at 10 uM after 48 hrs by sulphorhodamine B assay; conditions: UO-31, 48 h, read-out: GI; method in brief: as §1
CAKI-1 = experiment: Cytotoxicity against human Caki1 cells assessed as growth inhibition at 10 uM after 48 hrs by sulphorhodamine B assay; conditions: CAKI-1, 48 h, read-out: GI; method in brief: as §1
RXF 393 = experiment: Cytotoxicity against human RXF393 cells assessed as growth inhibition at 10 uM after 48 hrs by sulphorhodamine B assay; conditions: RXF 393, 48 h, read-out: GI; method in brief: as §1
ACHN = experiment: Cytotoxicity against human ACHN cells assessed as growth inhibition at 10 uM after 48 hrs by sulphorhodamine B assay; conditions: read-out: GI; method in brief: as §1
SR = experiment: Cytotoxicity against human SR cells assessed as growth inhibition at 10 uM after 48 hrs by sulphorhodamine B assay; conditions: read-out: GI; method in brief: as §1
A498 = experiment: Cytotoxicity against human A498 cells assessed as growth inhibition at 10 uM after 48 hrs by sulphorhodamine B assay; conditions: A498, 48 h, read-out: GI; method in brief: as §1
RPMI-8226 = experiment: Cytotoxicity against human RPMI8226 cells assessed as growth inhibition at 10 uM after 48 hrs by sulphorhodamine B assay; conditions: RPMI-8226, 48 h, read-out: GI; method in brief: as §1
MOLT-4 = experiment: Cytotoxicity against human MOLT4 cells assessed as growth inhibition at 10 uM after 48 hrs by sulphorhodamine B assay; conditions: MOLT-4, 48 h, read-out: GI; method in brief: as §1
K562 = experiment: Cytotoxicity against human K562 cells assessed as growth inhibition at 10 uM after 48 hrs by sulphorhodamine B assay; conditions: K562, 48 h, read-out: GI; method in brief: as §1
HL-60(TB) = experiment: Cytotoxicity against human HL-60(TB) cells assessed as growth inhibition at 10 uM after 48 hrs by sulphorhodamine B assay; conditions: HL-60, 48 h, read-out: GI
Method in brief: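 NCI-60 one-dose primary screen run to the Drug Evaluation Branch protocol. Cells are exposed to a single 10 µM concentration for 48 h continuously, and growth is read by SRB protein assay. Data are reported as percent growth of treated cells, expressed as % growth inhibition.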

SK-OV-3 = experiment: Cytotoxicity against human SKOV3 cells assessed as growth inhibition at 10 uM after 48 hrs by sulphorhodamine B assay; conditions: SK-OV-3, 48 h, read-out: GI; method in brief: as §1
CCRF-CEM = experiment: Cytotoxicity against human CCRF-CEM cells assessed as growth inhibition at 10 uM after 48 hrs by sulphorhodamine B assay; conditions: read-out: GI; method in brief: as §1
OVCAR-5 = experiment: Cytotoxicity against human OVCAR5 cells assessed as growth inhibition at 10 uM after 48 hrs by sulphorhodamine B assay; conditions: OVCAR-5, 48 h, read-out: GI; method in brief: as §1
OVCAR-4 = experiment: Cytotoxicity against human OVCAR4 cells assessed as growth inhibition at 10 uM after 48 hrs by sulphorhodamine B assay; conditions: OVCAR-4, 48 h, read-out: GI; method in brief: as §1
IGROV-1 = experiment: Cytotoxicity against human IGROV1 cells assessed as growth inhibition at 10 uM after 48 hrs by sulphorhodamine B assay; conditions: IGROV-1, 48 h, read-out: GI; method in brief: as §1
T47D = experiment: Cytotoxicity against human T47D cells assessed as growth inhibition at 10 uM after 48 hrs by sulphorhodamine B assay; conditions: read-out: GI; method in brief: as §1
Hs-578T = experiment: Cytotoxicity against human Hs578T cells assessed as growth inhibition at 10 uM after 48 hrs by sulphorhodamine B assay; conditions: read-out: GI; method in brief: as §1
NCI-H522 = experiment: Cytotoxicity against human NCI-H522 cells assessed as growth inhibition at 10 uM after 48 hrs by sulphorhodamine B assay; conditions: NCI-H522, 48 h, read-out: GI; method in brief: as §1
HT-29 = experiment: Cytotoxicity against human HT-29 cells assessed as growth inhibition at 10 uM after 48 hrs by sulphorhodamine B assay; conditions: HT-29, 48 h, read-out: GI; method in brief: as §1
MCF7 = experiment: Cytotoxicity against human MCF7 cells assessed as growth inhibition at 10 uM after 48 hrs by sulphorhodamine B assay; conditions: MCF7, 48 h, read-out: GI; method in brief: as §1
MDA-MB-435 = experiment: Cytotoxicity against human MDA-MB-435 cells assessed as growth inhibition at 10 uM after 48 hrs by sulphorhodamine B assay; conditions: MDA-MB-435, 48 h, read-out: GI; method in brief: as §1
HCT-15 = experiment: Cytotoxicity against human HCT15 cells assessed as growth inhibition at 10 uM after 48 hrs by sulphorhodamine B assay; conditions: HCT-15, 48 h, read-out: GI; method in brief: as §1
MDA-MB-468 = experiment: Cytotoxicity against human MDA-MB-468 cells assessed as growth inhibition at 10 uM after 48 hrs by sulphorhodamine B assay; conditions: MDA-MB-468, 48 h, read-out: GI; method in brief: as §1
HCT-116 = experiment: Cytotoxicity against human HCT116 cells assessed as growth inhibition at 10 uM after 48 hrs by sulphorhodamine B assay; conditions: HCT-116, 48 h, read-out: GI; method in brief: as §1
HOP-92 = experiment: Cytotoxicity against human HOP92 cells assessed as growth inhibition at 10 uM after 48 hrs by sulphorhodamine B assay; conditions: HOP-92, 48 h, read-out: GI; method in brief: as §1

## COc1ccc(-c2c3c(nc4ncn(N)c(=N)c24)C(C)CCC3)cc1 (stereo unspecified)
NCI-H23
  inhibition of growth at 10 µM: 14.4%
[1]
  inhibition of growth at 10 µM: 21.5%
A549
  inhibition of growth at 10 µM: < 10%
NCI/ADR-RES
  inhibition of growth at 10 µM: < 10%
SNB-75
  inhibition of growth at 10 µM: 14.3%
U-251
  inhibition of growth at 10 µM: 16.7%
SNB-19
  inhibition of growth at 10 µM: < 10%
SF-295
  inhibition of growth at 10 µM: < 10%
DU-145
  inhibition of growth at 10 µM: < 10%
SF-268
  inhibition of growth at 10 µM: < 10%
PC-3
  inhibition of growth at 10 µM: < 10%
UACC-62
  inhibition of growth at 10 µM: 24%
SK-MEL-2
  inhibition of growth at 10 µM: 11%
SK-MEL-5
  inhibition of growth at 10 µM: < 10%
M14
  inhibition of growth at 10 µM: < 10%
LOX IMVI
  inhibition of growth at 10 µM: < 10%
UO-31
  inhibition of growth at 10 µM: < 10%
CAKI-1
  inhibition of growth at 10 µM: 10%
RXF 393
  inhibition of growth at 10 µM: < 10%
ACHN
  inhibition of growth at 10 µM: 14.5%
SR
  inhibition of growth at 10 µM: < 10%
A498
  inhibition of growth at 10 µM: < 10%
RPMI-8226
  inhibition of growth at 10 µM: < 10%
MOLT-4
  inhibition of growth at 10 µM: < 10%
K562
  inhibition of growth at 10 µM: < 10%
HL-60(TB)
  inhibition of growth at 10 µM: < 10%
SK-OV-3
  inhibition of growth at 10 µM: < 10%
CCRF-CEM
  inhibition of growth at 10 µM: < 10%
OVCAR-5
  inhibition of growth at 10 µM: < 10%
OVCAR-4
  inhibition of growth at 10 µM: 20%
IGROV-1
  inhibition of growth at 10 µM: < 10%
T47D
  inhibition of growth at 10 µM: 18.1%
Hs-578T
  inhibition of growth at 10 µM: < 10%
NCI-H522
  inhibition of growth at 10 µM: 26%
HT-29
  inhibition of growth at 10 µM: < 10%
MCF7
  inhibition of growth at 10 µM: < 10%
MDA-MB-435
  inhibition of growth at 10 µM: 19%
HCT-15
  inhibition of growth at 10 µM: 25%
MDA-MB-468
  inhibition of growth at 10 µM: < 10%
HCT-116
  inhibition of growth at 10 µM: 22.3%

## CC1CCCc2c1nc1[nH]c(=O)nc(N)c1c2-c1ccc(Cl)cc1 (stereo unspecified)
HOP-92
  inhibition of growth at 10 µM: 27.7%
NCI-H23
  inhibition of growth at 10 µM: 10%
[1]
  inhibition of growth at 10 µM: < 10%
A549
  inhibition of growth at 10 µM: 11.5%
NCI/ADR-RES
  inhibition of growth at 10 µM: < 10%
SNB-75
  inhibition of growth at 10 µM: 11%
U-251
  inhibition of growth at 10 µM: 10.2%
SNB-19
  inhibition of growth at 10 µM: 16.6%
SF-295
  inhibition of growth at 10 µM: < 10%
DU-145
  inhibition of growth at 10 µM: 14%
SF-268
  inhibition of growth at 10 µM: < 10%
PC-3
  inhibition of growth at 10 µM: 12.7%
UACC-62
  inhibition of growth at 10 µM: 25.4%
SK-MEL-2
  inhibition of growth at 10 µM: < 10%
SK-MEL-5
  inhibition of growth at 10 µM: < 10%
M14
  inhibition of growth at 10 µM: < 10%
LOX IMVI
  inhibition of growth at 10 µM: < 10%
UO-31
  inhibition of growth at 10 µM: 10%
CAKI-1
  inhibition of growth at 10 µM: < 10%
RXF 393
  inhibition of growth at 10 µM: < 10%
ACHN
  inhibition of growth at 10 µM: < 10%
SR
  inhibition of growth at 10 µM: < 10%
A498
  inhibition of growth at 10 µM: < 10%
RPMI-8226
  inhibition of growth at 10 µM: 23%
MOLT-4
  inhibition of growth at 10 µM: < 10%
K562
  inhibition of growth at 10 µM: 36.4%
HL-60(TB)
  inhibition of growth at 10 µM: 24.6%
SK-OV-3
  inhibition of growth at 10 µM: < 10%
CCRF-CEM
  inhibition of growth at 10 µM: < 10%
OVCAR-5
  inhibition of growth at 10 µM: < 10%
OVCAR-4
  inhibition of growth at 10 µM: 13.6%
IGROV-1
  inhibition of growth at 10 µM: < 10%
T47D
  inhibition of growth at 10 µM: 29.5%
Hs-578T
  inhibition of growth at 10 µM: 19.4%
NCI-H522
  inhibition of growth at 10 µM: 12.9%
HT-29
  inhibition of growth at 10 µM: < 10%
MCF7
  inhibition of growth at 10 µM: < 10%
MDA-MB-435
  inhibition of growth at 10 µM: < 10%
HCT-15
  inhibition of growth at 10 µM: 10%
MDA-MB-468
  inhibition of growth at 10 µM: 10%
HCT-116
  inhibition of growth at 10 µM: 14%
